Results on eleven compounds are retold here after publication PMC6403082 (International Journal of Neuropsychopharmacology, 2018).

In one series the target is NMDA, glycine (Homo sapiens, UniProt Q05586). The series can be described thus: Radioligand displacement, NMDA glycine site. The series is classed as binding. The conditions noted are these: 30 μM test compound.
The next series relates to NMDA, polyamine. Briefly: Radioligand displacement, NMDA polyamine site. The series is classed as binding. Conditions: 30 μM test compound. (In a radioligand displacement assay an active substance lowers the binding of a labelled ligand.)
The test system of the next series is NMDA, glutamate. The series can be described thus: Radioligand displacement, NMDA glutamate site. It counts as binding. The conditions noted are these: 30 μM test compound.
For another series, the system named is NMDA, MK-801. The series can be described thus: Radioligand displacement, NMDA MK-801 site. The series is classed as binding. The conditions noted are these: 30 μM test compound; inhibition >50% considered meaningful.
The test system of the next series is NMDA, PCP. Briefly: Radioligand displacement, NMDA PCP site. The conditions noted are these: 30 μM test compound. The series is classed as binding.
Series [1] deals with NMDAR current in rat cortical slices. The conditions noted are these: 100 μM 7-CK; ref Kemp et al., 1988; cited from earlier work.
The subject of series [2] is NMDAR in rat primary cortical neurons. The series can be described thus: Intracellular Ca2+ influx. It counts as cell-based. The conditions noted are these: for Effect on 10 μM NMDA-induced calcium response: 300 μM 7-CK or 10 μM MDL; for EC50: rat primary cortical neurons.
The target of series [3] is mutant NR1-NR2B receptors (NR1 F484A/T518L) (Homo sapiens, UniProt Q05586+Q13224, F484A/T518L). The series can be described thus: [3H] MK-801 binding at glycine-site mutant NR1-NR2B. It counts as biochemical. The conditions noted are these: NR1 F484A/T518L loss-of-function glycine-site mutant vs wild-type NR1-NR2B. An outline of the steps:
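Crude membranes from transiently transfected HEK cells (NR1-NR2B, wild-type or NR1 F484A/T518L glycine-site mutant), washed in 10 mM Tris·acetate pH 7.4, homogenised, pelleted at 51 500 × g, all at 4°C. […] Then […] [3H] MK-801 (22.5 Ci/mmol) added for 15 min (nonequilibrium), and filtered. n = 18, 2-tailed t test.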

Series [4] can be described thus: mPFC microdialysis of rapastinel. It counts as in vivo. The conditions noted are these: rat, sc. An outline of the steps:
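Freely moving rats had guide cannulae implanted in mPFC (AP +3.2, L +0.5, V −1.5 mm from bregma/dura). After 7 days of recovery, a probe was inserted (3-mm membrane, 50 kDa cutoff) and perfused with aCSF at 1 μL/min (148 NaCl, 4 KCl, 0.8 MgCl2, 1.4 CaCl2, 1.2 Na2HPO4, 0.3 NaH2PO4 mM; pH 7.2). Test compound was given s.c. in sterile saline.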

Series [5] has as its target mutant NR2B (R393E) NMDAR in HEK293 cells (Homo sapiens, UniProt Q05586+Q13224, R393E). Briefly: Intracellular calcium response in HEK cells, NR2B R393E. It counts as cell-based.

Like-named read-outs stand apart in the source and are kept apart here. Peptide text beside a SMILES is read from it.

As a reminder, the EC50 is the concentration at which the effect is half-maximal. The Tmax is the time from dosing to the highest level. By half-life is commonly meant the time needed for the level to fall by half in the phase considered. Low values mean rapid decline, high ones slow decline. As a reminder, the IC50 is the concentration that gives 50% inhibition.

mutant NR1-NR2B receptors (NR1 F484A/T518L), sequence (Q13224 27-1484, other chains not shown): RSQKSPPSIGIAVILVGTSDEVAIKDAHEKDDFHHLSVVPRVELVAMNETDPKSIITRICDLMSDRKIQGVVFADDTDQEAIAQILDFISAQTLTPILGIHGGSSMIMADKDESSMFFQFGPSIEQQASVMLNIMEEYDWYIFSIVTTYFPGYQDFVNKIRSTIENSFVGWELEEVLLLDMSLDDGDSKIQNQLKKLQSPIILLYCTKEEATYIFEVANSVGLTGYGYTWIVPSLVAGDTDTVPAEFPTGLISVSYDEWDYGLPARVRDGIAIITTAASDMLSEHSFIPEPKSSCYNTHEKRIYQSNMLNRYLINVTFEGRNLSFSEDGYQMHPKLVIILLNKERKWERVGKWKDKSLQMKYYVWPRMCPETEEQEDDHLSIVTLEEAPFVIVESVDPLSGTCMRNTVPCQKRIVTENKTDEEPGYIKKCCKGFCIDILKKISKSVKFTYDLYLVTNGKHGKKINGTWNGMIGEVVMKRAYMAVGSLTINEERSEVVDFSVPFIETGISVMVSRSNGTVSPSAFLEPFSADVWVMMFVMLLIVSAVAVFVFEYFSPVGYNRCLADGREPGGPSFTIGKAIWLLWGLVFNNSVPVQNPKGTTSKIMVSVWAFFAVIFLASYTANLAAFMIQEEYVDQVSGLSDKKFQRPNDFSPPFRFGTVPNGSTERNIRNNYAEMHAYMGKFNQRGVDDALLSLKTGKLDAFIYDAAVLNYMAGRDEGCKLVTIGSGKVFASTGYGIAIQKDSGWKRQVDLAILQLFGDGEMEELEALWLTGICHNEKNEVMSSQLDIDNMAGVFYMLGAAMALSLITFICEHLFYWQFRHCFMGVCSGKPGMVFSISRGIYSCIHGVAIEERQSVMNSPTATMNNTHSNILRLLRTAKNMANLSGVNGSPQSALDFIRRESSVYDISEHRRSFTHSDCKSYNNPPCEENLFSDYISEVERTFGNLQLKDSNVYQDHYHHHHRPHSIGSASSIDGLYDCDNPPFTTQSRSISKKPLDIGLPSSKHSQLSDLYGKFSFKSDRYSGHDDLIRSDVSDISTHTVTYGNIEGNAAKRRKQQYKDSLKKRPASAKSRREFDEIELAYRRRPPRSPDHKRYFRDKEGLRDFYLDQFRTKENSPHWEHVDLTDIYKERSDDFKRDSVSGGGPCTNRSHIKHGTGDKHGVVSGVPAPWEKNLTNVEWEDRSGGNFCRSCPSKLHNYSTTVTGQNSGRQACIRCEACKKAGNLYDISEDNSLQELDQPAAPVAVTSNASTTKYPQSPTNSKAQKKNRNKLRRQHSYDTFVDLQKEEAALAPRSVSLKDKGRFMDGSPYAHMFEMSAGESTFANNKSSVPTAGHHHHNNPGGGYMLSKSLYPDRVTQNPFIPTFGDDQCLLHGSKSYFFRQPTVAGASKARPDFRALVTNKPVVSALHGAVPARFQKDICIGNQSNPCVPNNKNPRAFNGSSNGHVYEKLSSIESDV
mutant NR2B (R393E) NMDAR in HEK293 cells, sequence (Q13224 27-1484 R393E, other chains not shown): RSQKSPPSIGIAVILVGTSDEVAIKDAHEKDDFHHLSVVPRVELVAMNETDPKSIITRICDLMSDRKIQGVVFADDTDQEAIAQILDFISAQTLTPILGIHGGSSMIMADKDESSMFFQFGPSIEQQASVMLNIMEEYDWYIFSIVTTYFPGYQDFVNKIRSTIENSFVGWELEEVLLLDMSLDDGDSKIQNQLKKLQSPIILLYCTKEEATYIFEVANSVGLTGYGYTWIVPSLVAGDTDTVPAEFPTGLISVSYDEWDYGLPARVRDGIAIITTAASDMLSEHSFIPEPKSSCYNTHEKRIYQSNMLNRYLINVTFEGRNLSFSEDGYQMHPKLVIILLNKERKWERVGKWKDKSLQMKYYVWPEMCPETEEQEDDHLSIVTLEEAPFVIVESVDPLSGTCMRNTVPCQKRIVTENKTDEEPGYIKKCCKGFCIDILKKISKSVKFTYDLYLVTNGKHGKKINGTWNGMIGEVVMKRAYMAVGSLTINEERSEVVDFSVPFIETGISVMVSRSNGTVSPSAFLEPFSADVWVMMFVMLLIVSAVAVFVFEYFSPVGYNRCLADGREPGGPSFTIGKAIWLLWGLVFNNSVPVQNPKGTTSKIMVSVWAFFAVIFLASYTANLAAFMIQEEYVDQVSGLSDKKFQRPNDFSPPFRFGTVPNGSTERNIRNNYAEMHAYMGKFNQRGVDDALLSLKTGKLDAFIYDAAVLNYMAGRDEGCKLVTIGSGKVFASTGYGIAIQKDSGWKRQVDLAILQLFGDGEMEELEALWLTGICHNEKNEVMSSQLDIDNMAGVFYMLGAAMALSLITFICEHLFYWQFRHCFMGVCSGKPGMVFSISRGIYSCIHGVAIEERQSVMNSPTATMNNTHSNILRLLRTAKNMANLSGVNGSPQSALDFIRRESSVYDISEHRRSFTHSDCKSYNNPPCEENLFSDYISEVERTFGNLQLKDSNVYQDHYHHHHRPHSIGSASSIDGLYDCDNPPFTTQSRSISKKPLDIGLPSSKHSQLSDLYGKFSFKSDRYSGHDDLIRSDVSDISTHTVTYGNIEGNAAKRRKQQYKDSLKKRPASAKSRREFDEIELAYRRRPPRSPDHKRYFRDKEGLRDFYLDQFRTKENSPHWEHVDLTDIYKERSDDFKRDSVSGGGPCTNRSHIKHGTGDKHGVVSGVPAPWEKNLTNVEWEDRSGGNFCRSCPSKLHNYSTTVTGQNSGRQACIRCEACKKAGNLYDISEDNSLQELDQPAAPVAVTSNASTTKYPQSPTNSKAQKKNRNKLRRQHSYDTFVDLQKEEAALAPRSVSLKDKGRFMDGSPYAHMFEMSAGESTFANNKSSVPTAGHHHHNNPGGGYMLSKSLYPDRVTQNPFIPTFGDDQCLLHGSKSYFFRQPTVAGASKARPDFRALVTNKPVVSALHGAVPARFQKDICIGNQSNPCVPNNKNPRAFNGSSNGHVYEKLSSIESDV

With `CNC1(c2ccccc2Cl)CCCCC1=O` (racemic) [(R,S)-ketamine], the “NMDA, glycine (%) radioligand displacement” value at NMDA, glycine is listed as 17%. The “NMDA, polyamine (%) radioligand displacement” value in the series with NMDA, polyamine is on record as −16%. The “NMDA, glutamate (%) radioligand displacement” value in the series with NMDA, glutamate is listed as −5%. The “NMDA, MK-801(%) radioligand displacement” value in the series on NMDA, MK-801 amounted to 96%. In addition, the “NMDA, PCP (%) radioligand displacement” value in the series on NMDA, PCP is recorded as 94%.

In the case of `O=C(O)c1cc(O)c2ccc(Cl)cc2n1` [7-CK, 7-chlorokynurenic acid], the “Effect on NMDAR current in rat cortical slices” value in [1] is recorded as “completely blocked”. The “Effect on 10 μM NMDA-induced calcium response” value in series [2] is listed as “completely abolished”.

Consider `N[C@H](CCCP(=O)(O)O)C(=O)O` [(2R)-amino-5-phosphonopentanoate], for which the “Effect on calcium response to NMDA + rapastinel + 7-CK” value in series [2] (100 μM co-infused) was “inhibited the calcium response”.

As for `N[C@H](CO)C(=O)O` [D-serine], the EC50 in series [2] (read-out: EC50, [Ca2+]i mobilization (D-serine)) came out at 0.29 µM.

Regarding `NCC(=O)O` [Glycine, glycine], in series [3], the “Enhancement of [3H] MK-801 binding at mutant receptors” value is reported as “failed to enhance”.

As to `O=C(O)/C(=C/c1c(C(=O)O)[nH]c2cc(Cl)cc(Cl)c12)c1ccccc1` [MDL], the “Block of NMDAR activation by 10 μM NMDA and 100 μM D-serine” value in [2] (10 μM MDL, n = 5) is −98.5 ± 0.2%. Besides, the “Effect on 10 μM NMDA-induced calcium response” value in series [2] is listed as “completely abolished”.

Consider `CN[C@H](CC(=O)O)C(=O)O` [NMDA, N-methyl-D-aspartate], for which the EC50 in series [2] (read-out: EC50, [Ca2+]i mobilization (NMDA)) was found to be 2.8 µM.

With `CN[C@@]1(c2ccccc2Cl)CCCCC1=O` [R-ketamine], at NMDA, glycine, the “NMDA, glycine (%) radioligand displacement” value is given as −5%. Moreover, the “NMDA, polyamine (%) radioligand displacement” value with NMDA, polyamine is 1%. Moreover, the “NMDA, glutamate (%) radioligand displacement” value in the series on NMDA, glutamate is 6%. Besides, the “NMDA, MK-801(%) radioligand displacement” value in the series on NMDA, MK-801 was determined as 89%. Also, in the series on NMDA, PCP, the “NMDA, PCP (%) radioligand displacement” value is on record as 88%.

`C[C@@H](O)[C@H](N)C(=O)N1CCC[C@H]1C(=O)N1CCC[C@H]1C(=O)N[C@H](C(N)=O)[C@@H](C)O` [Rapastinel] (H-TPPT-NH2) yielded a level at time molar in series [4] (brain (mPFC) microdialysate, 10 mg/kg) of about 0.03 µM. Also, in series [4] (in vivo), the Tmax is about 20 min and the half-life is about 20 min.

Take `CN[C@]1(c2ccccc2Cl)CCCCC1=O` [S-ketamine]: on NMDA, glycine, the “NMDA, glycine (%) radioligand displacement” value is on record as 0%. Also, the “NMDA, polyamine (%) radioligand displacement” value in the series with NMDA, polyamine was −17%. Further, the “NMDA, glutamate (%) radioligand displacement” value in the series on NMDA, glutamate was −6%. The 50% inhibitory concentration (IC50) in [2] (read-out: IC50, inhibition of NMDAR-mediated [Ca2+]i accumulation) is about 1 µM. For the same compound, the “NMDA, MK-801(%) radioligand displacement” value in the series on NMDA, MK-801 was 98%. Moreover, the “NMDA, PCP (%) radioligand displacement” value in the series on NMDA, PCP is reported as 84%.

For `N[C@@H](CCC(=O)O)C(=O)O` [glutamate], the “Receptor activation, % of 1 μM glutamate, mutated NR2B (R393E)” value in series [5] is listed as 22.6 ± 1.2%.
